# Screening results from PubChem.
# This is a sample that favours compounds with a hit; in the whole collection about 2.1% have one here.
# FXIa inh 1536: human FXIa protease inhibitors, primary screen, biochemical, 1536-well; purified FXIa, Boc-Glu-Ala-Arg-AMC fluorogenic substrate; inhibition, % at 5 µM; 0.14% of 220,000 active; AID 798, 2007;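 active = inhibition of at least 40%; inactive = inhibition below 40%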;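 also: fluorescence of freed AMC excited at 355 nm; 0% = enzyme without compound and 100% = no enzyme blank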
# EP2 modulator: EP2 receptor modulators, cAMP readout, primary screen, cell-based, HTRF cAMP, PGE2 stimulation | AID 940, 2007 | 0.83% of 260,000 active | Prostaglandin E2 receptor EP2 subtype (Homo sapiens), P43116 | induction, % at 25 µM | EP2-expressing cells, cAMP HTRF FRET, PGE2 co-stimulation;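 active = compounds whose cAMP rise, as percent of the full-agonist control response, exceeds 60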;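 also: rat C6 glioma line stably carrying human EP2 under a CMV promoter; the protocol text gives 20 µM as final concentration; 100% = response of wells given 1 µM PGE2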
# Target sequence (P43116 whole entry, looked up): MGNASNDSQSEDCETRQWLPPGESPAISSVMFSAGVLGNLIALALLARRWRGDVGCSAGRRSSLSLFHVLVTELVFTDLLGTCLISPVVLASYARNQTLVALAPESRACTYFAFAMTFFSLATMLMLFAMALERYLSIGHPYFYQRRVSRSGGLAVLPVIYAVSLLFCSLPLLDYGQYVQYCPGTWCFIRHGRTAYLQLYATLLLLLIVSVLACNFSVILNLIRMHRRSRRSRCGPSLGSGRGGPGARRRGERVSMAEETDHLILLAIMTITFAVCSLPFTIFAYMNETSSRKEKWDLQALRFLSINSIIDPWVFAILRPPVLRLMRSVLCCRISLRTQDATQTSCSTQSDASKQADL
# EP2 antag: human EP2 receptor antagonists, primary screen, TR-FRET cAMP, C6 glioma cells. inhibition, % at 25 µM. C6 glioma cells expressing human EP2; cells stimulated with saturating PGE2. 0.52% of 260,000 active. Prostaglandin E2 receptor EP2 subtype (Homo sapiens), P43116. AID 1422, 2008;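 active = percent inhibition above 40 after rounding to a whole number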;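 also: rat C6 glioma host cells with rolipram phosphodiesterase inhibitor present; the protocol text gives 20 µM as final concentration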
# FXIIa inh 1536: human FXIIa protease inhibitors, primary screen, biochemical, 1536-well; purified FXIIa, Boc-QGR-AMC fluorogenic substrate, 2 h; inhibition, % at 5 µM; 0.3% of 220,000 active; AID 800, 2007; in the data active = inhibition above about 40%;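 also: 0% = enzyme with no compound and 100% = blank without enzyme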
# KLK5 inh: human KLK5 protease inhibitors, primary screen, biochemical, 1536-well; Kallikrein-5 (Homo sapiens), Q9Y337; recombinant hK5, fluorogenic AMC substrate cleavage; inhibition, % at 5 µM; 0.59% of 210,000 active;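 active = inhibition of 40% or more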;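 also: 0% = enzyme controls without compound and 100% = no-enzyme blanks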
# Target sequence (Q9Y337 67-293 limits assumed): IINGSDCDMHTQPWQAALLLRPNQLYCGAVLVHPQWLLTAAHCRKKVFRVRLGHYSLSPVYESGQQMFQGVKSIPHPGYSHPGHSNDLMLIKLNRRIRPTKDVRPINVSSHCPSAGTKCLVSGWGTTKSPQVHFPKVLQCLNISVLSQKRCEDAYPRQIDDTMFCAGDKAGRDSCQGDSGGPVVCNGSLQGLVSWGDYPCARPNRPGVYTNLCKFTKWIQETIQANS
# thrombin 1536: human alpha-thrombin inhibitors, primary screen, counter-screen for coagulation protease inhibitor project, biochemical, 1536-well, fluorogenic AMC substrate. 0.26% of 220,000 active. Prothrombin (Homo sapiens), P00734. inhibition, % at 5 µM. Boc-VPR-AMC fluorogenic substrate cleavage;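 active = inhibition at or above 40%; inactive = inhibition below 40%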;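 also: 0% = enzyme with no compound and 100% = wells without enzyme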
#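 Material: Human alpha-thrombin protein | Buffer or medium: pH 7.5 Tris-saline with Tween 20 | Reagent: Boc-VPR-AMC substrate, 15 µM final | Schedule: Reaction at ambient temperature | Detection: AMC fluorescence at 355 nm excitation and 460 nm emission | Evaluation: Percent inhibition scaled between no-compound controls and no-enzyme blanks | Controls: no-compound enzyme wells and no-enzyme blanks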
# Starred values were filed as active, the others as inactive; x = not tested or not shown; ! = a repeat was not active.
SMILES,FXIa inh 1536,EP2 modulator,EP2 antag,FXIIa inh 1536,KLK5 inh,thrombin 1536
Nc1nc(CN2CCCCC2)cs1,-1,17,13,-3,62*,104*
COc1ccc2cc3c(N)[nH]nc3nc2c1,x,-93,15,x,x,x
CN(C)Cc1ccc(F)cc1Sc1ccc(Cl)cc1Cl,2,62*,3,-3,-6,-5
Cc1ccnc(NC(=O)C2CCCN(S(=O)(=O)c3cnc[nH]3)C2)c1 (stereo not given),-10,39,16,-8,15,70*
COc1cc2c(cc1OC)-c1cc(NC3CCCC3)nc(=O)n1CC2,0,-18,8,9,0,-2
CCc1ccc(/C=C2/C(=O)N(c3ccccc3)C(=S)N2CC(=O)OC)s1,3,21,9,3,-1,-5
CCOc1ccc(-n2c(SCC(N)=O)nc3c([nH]c4ccccc43)c2=O)cc1,4,46,11,8,44*,16
N#Cc1c(-c2ccccc2)c(-c2ccccc2)nn(CC(=O)NNC(=O)Nc2ccc(Cl)cc2)c1=O,9,2,79*,3,2,-3
CC1(C)CC(=O)C2=C(C1)OC(N)=C(C#N)C2c1ccc(-c2ccc(F)cc2)o1 (stereo not given),x,-97,23,x,x,x
CC1=NOC(=O)/C1=C/c1ccc2c(c1)OCO2,2,-66,61*,-1,0,-14
O=C(/C=C/Nc1ccccc1O)c1ccco1,-4,51,3,0,-2,-7
N/C(=N\c1nc2ccccc2o1)NC(=O)c1ccccc1F,-2,-37,17,-1,-25,-2
O=C1Nc2ccccc2C1=Nc1ccc(S(=O)(=O)Nc2nccs2)cc1,1,-19,46*!,9,3,2
COc1ccc(S(=O)(=O)N2CCCCCC2)cc1NC(=O)Cc1cc(OC)c(OC)c(OC)c1,6,10,11,13,-7,2
Cc1nn(CC(=O)O)c(=O)c2cc3occc3n12,x,5,6,x,x,x
COC(=O)c1sccc1NC(=O)/C=C/c1c(Cl)cccc1Cl,22,28,21,40*,-6,2
Cc1cccc(NC(=S)NC(=O)/C=C/c2ccccc2)n1,29,-19,1,26,27,50*
COc1ccc2c(c1)C=C(CN1CCC(O)(c3ccc(F)cc3)CC1)CO2,x,-118,6,x,x,x
COCCCn1c(=O)/c(=C\c2ccccc2OC(C)C)s/c1=C(/C#N)C(=O)Nc1ccc(C(=O)O)cc1,28,-20,8,49*,38,8
CCn1c(SCC(=O)N2CCCc3ccccc32)nnc1-c1ccccc1Br,x,0,13,x,x,x
CC(C)OC(=O)c1c(-c2ccc(C(C)C)cc2)csc1NC(=O)C1CCCO1 (stereo not given),3,63*,13,19,7,0
NNC(=O)CN1C(=O)Nc2ccc(Br)cc2C1c1ccccc1 (stereo not given),7,5,12,24,42*,55*
CCOC(=O)c1sc2nc3c(SCC(=O)O)cc(C(=O)c4ccccc4O)cn3c(=O)c2c1C,-2,54,1,5,-12,-2
Cc1cc(=O)oc2cc(OCCCN3C(=O)c4ccccc4C3=O)ccc12,6,7,4,3,-4,-8
COc1ccc(N2C(N)=C(C#N)C(c3cccnc3)C3=C2CC(C)(C)CC3=O)cc1 (stereo not given),10,14,12,23,51*,20
SMILES,FXIa inh 1536,EP2 modulator,EP2 antag,FXIIa inh 1536,KLK5 inh,thrombin 1536
Clc1ccc(Cn2ncc3c(N4CCCCC4)ncnc32)cc1,7,-8,17,10,-4,-1
CCC(C)OC(=O)C1=C(C)NC2=C(C(=O)CC(c3ccc(OC)c(OC)c3)C2)C1c1ccc(C)o1 (stereo not given),x,9,12,x,x,x
O=C(Cn1c(-c2ccccn2)nc2ccccc21)N/N=C/c1cccnc1,48*,-25,2,30,113*,13
COc1cc(S(=O)(=O)N2CCOCC2)ccc1NC(=O)COC(=O)COc1ccccc1,-1,24,4,5,-2,50*
Cc1cccc(C2Nc3ccccc3C(=O)N2CCc2ccccc2)n1 (stereo not given),-4,37,4,11,-2,1
CCC(OC(=O)C1C2C=CC3(CN(c4cc(C)cc(C)c4)C(=O)C13)O2)C(=O)NC1CCCC1 (stereo not given),x,-21,9,x,x,x
COc1ccc2c(c1)C1(SC(NC(C)=O)=NN1C(C)=O)C(=O)N2C(C)=O (stereo not given),x,7,14,x,x,x
O=C(/C=C/c1cccs1)c1ccc(NC(=O)c2cccs2)cc1,x,-25,13,x,x,x
COc1cc(-c2nnco2)cc(OC)c1OC,34,-19,13,47*,38,-2
Fc1ccc(Nc2ccc3ccccc3n2)c(F)c1,104*,-38,3,36,47*,36
O=C(O)CSc1cc(C(=O)c2ccccc2O)cn2c(=O)c3c(-c4ccccc4)csc3nc12,0,61*,8,13,6,-4
N#CC1=C(N)Oc2n[nH]c(-c3cccs3)c2C1c1cccs1 (stereo not given),-7,-20,52*,-6,0,-8
Oc1ccccc1/C=N/Nc1ccnc(SCc2ccccc2)n1,18,6,9,6,-65,-4
Cn1c(=O)[nH]c(=O)c2c1nc(NC1CCCCC1)n2Cc1ccccc1,-2,61*,9,-3,-5,-3
NS(=O)(=O)c1ccc(N=Nc2ccc(O)c(C(=O)O)c2)cc1,x,41,10,x,x,x
Cc1cc2c(s1)c1cn[nH]c(=O)c1n2Cc1ccc(F)cc1,x,-20,x,x,x,x
COC(=O)NCC(c1ccco1)N1CCN(c2ccc(OC)cc2)CC1 (stereo not given),-9,-5,6,-9,-28,-1
COc1ccc2nc(SCC(=O)Nc3ccc(C)cc3C)c(C#N)cc2c1,x,14,29,x,x,x
Cc1nn(CCc2nn[nH]n2)c2nc(-c3ccc(Br)cc3)cc(C(F)(F)F)c12,27,56,22,41*,31,9
Cn1c(=O)c2c(ncn2CN2CCN(Cn3cnc4c3c(=O)n(C)c(=O)n4C)CC2)n(C)c1=O,x,6,46*,x,x,x
COCc1nc2ccccc2n1Cc1ccc(C)cc1,x,11,12,x,x,x
COc1ccc(C(=O)C[N+]2=C(C)c3cccn3CC2)cc1,x,-6,7,x,x,x
CCc1nn(CC(=O)NCc2ccccn2)c(=O)c2cc3sc(C)cc3n12,x,9,x,x,x,x
